Source: ChEMBL document CHEMBL1134236, “Anti-MRSA cephems. Part 1: C-3 substituted thiopyridinium derivatives” (Bioorg Med Chem Lett, 2001)
Values after ≈ are worked out from the molar mass of the structure shown.

What was measured:
Staphylococcus aureus [1] = experiment: Dose required for protective activity against methicillin-resistant Staphylococcus aureus (MRSA) A27223 in mouse following i.m. administration.; details: im, read-out: PD50
Staphylococcus aureus [2] = experiment: Minimum inhibitory concentration against methicillin-resistant Staphylococcus aureus (MRSA) A27223 in the presence of 50% calf serum.; assay type: functional
Summary of the method: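 NCCLS broth MIC in Mueller-Hinton broth with 2% NaCl plus 50% calf serum. Inoculum about 5×10⁵ CFU/mL, incubated at 35 °C for 24 h. Read as the lowest concentration with no visible growth.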

Staphylococcus aureus [3] = experiment: Concentration required for 90% inhibitory activity against methicillin-resistant Staphylococcus aureus; assay type: functional
Summary of the method: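 Panel of 58 MRSA strains tested by NCCLS broth method in Mueller-Hinton broth with 2% NaCl. Inoculum about 5×10⁵ CFU/mL, 35 °C for 24 h. MICs read as no visible growth, and MIC90 derived across the panel.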

Staphylococcus aureus [4] = experiment: Minimum inhibitory concentration against methicillin-resistant Staphylococcus aureus (MRSA) A27223; assay type: functional
Summary of the method: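 Broth microdilution per NCCLS in Mueller-Hinton broth with 2% NaCl. Inoculum about 5×10⁵ CFU/mL, incubated at 35 °C for 24 h. MIC is the lowest drug concentration that inhibits all visible growth.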

[5] = Concentration required for the inhibitory activity against PBP2a
Streptococcus pyogenes = experiment: Minimum inhibitory concentration against Streptococcus pyogenes Todd Hewitt A9604; assay type: functional
Summary of the method: (§1)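 Broth dilution MIC under standard NCCLS-recommended conditions. The MIC was read as the lowest drug concentration giving no visible growth. Where the line states it, 50% calf serum was added.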

Streptococcus pneumoniae [6] = experiment: Minimum inhibitory concentration against penicillin resistant Streptococcus pneumoniae A28272; assay type: functional
Staphylococcus aureus [7] = experiment: Minimum inhibitory concentration against Staphylococcus aureus / MR. P- A27225; assay type: functional
Summary of the method: (§2)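 Broth MIC under NCCLS standard conditions in Mueller-Hinton broth plus 2% NaCl. Inoculum was about 5×10⁵ CFU/mL, incubated at 35 °C for 24 h. The endpoint was the lowest drug concentration inhibiting all visible growth. Where the line states it, 50% calf serum was added.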

Staphylococcus aureus [8] = experiment: Minimum inhibitory concentration against Staphylococcus aureus / Homo MR A27621; assay type: functional
Summary of the method: as §2

Staphylococcus aureus [9] = experiment: Minimum inhibitory concentration against Staphylococcus aureus / Hetero MR A27218; assay type: functional
Summary of the method: as §2

[10] = system: Staphylococcus haemolyticus; experiment: Minimum inhibitory concentration against Staphylococcus haemolyticus / Homo MR A27229; assay type: functional
Summary of the method: as §1

Enterococcus faecalis [11] = experiment: Minimum inhibitory concentration against Enterococcus faecalis A20688 with 50% calf serum; assay type: functional
Summary of the method: as §1

Enterococcus faecium [12] = experiment: Minimum inhibitory concentration against Enterococcus faecium Amp. R. Vanco. S A28156; assay type: functional
Summary of the method: as §1

Staphylococcus aureus [13] = experiment: Minimum inhibitory concentration against Staphylococcus aureus / Homo MR A27223; assay type: functional
Summary of the method: as §2

Staphylococcus aureus [14] = experiment: Minimum inhibitory concentration against Staphylococcus aureus / Hetero MR A27217; assay type: functional
Summary of the method: as §2

Staphylococcus aureus [15] = experiment: Minimum inhibitory concentration against Staphylococcus aureus A27218 with 50% calf serum; assay type: functional
Summary of the method: as §2

Staphylococcus aureus [16] = experiment: Minimum inhibitory concentration against Staphylococcus aureus / Homo MR A27226; assay type: functional
Summary of the method: as §2

Enterococcus faecium [17] = experiment: Minimum inhibitory concentration against Enterococcus faecium A24885; assay type: functional
Summary of the method: as §1

Streptococcus pneumoniae [18] = experiment: Minimum inhibitory concentration against Streptococcus pneumoniae / Pen.I A27881; assay type: functional
Summary of the method: as §1

Staphylococcus aureus [19] = experiment: Minimum inhibitory concentration against Staphylococcus aureus / + 50% calf serum A27223; assay type: functional
Summary of the method: as §2

Staphylococcus aureus [20] = experiment: Minimum inhibitory concentration against Staphylococcus aureus / Pen.+ A9606; assay type: functional
Summary of the method: as §1

Staphylococcus aureus [21] = experiment: Minimum inhibitory concentration against Staphylococcus aureus / Homo MR A27295; assay type: functional
Summary of the method: as §2

[22] = system: Staphylococcus epidermidis; experiment: Minimum inhibitory concentration against Staphylococcus epidermidis A24548; assay type: functional
Summary of the method: as §1

[23] = system: Staphylococcus epidermidis; experiment: Minimum inhibitory concentration against Staphylococcus epidermidis / Imipenem A27368; assay type: functional
Summary of the method: as §1

Staphylococcus aureus [24] = experiment: Minimum inhibitory concentration against Staphylococcus aureus A20241 /MS/Pen.; assay type: functional
Summary of the method: as §1

Staphylococcus aureus [25] = experiment: Minimum inhibitory concentration against Staphylococcus aureus / Pen.- A9497; assay type: functional
Summary of the method: as §1

Enterococcus faecalis [26] = experiment: Minimum inhibitory concentration against Enterococcus faecalis A20688; assay type: functional
Summary of the method: as §1

[27] = system: Staphylococcus epidermidis; experiment: Minimum inhibitory concentration against Staphylococcus epidermidis / MR A25783; assay type: functional
Summary of the method: as §1

[28] = system: Staphylococcus haemolyticus; experiment: Minimum inhibitory concentration against Staphylococcus haemolyticus A21638; assay type: functional
Summary of the method: as §1

Staphylococcus aureus [29] = experiment: Minimum inhibitory concentration against Staphylococcus aureus A9606 with 50% calf serum; assay type: functional
Summary of the method: as §1

With `Cl.NCCC[n+]1ccc(SCC2=C(C(=O)O)N3C(=O)[C@@H](NC(=O)CSc4cc(Cl)ccc4Cl)[C@H]3SC2)cc1.[Cl-]` the ED50 (Staphylococcus aureus [1]) was 1.4 mg/kg, the MIC (Staphylococcus aureus [2]) was 2 µg/mL and the MIC90 (Staphylococcus aureus [3]) was 2 µg/mL. It also gave an MIC (Staphylococcus aureus [4]) of 0.125 µg/mL and an IC50 [5] of 1200 nM.

In the case of `NC(CCC[n+]1ccc(SCC2=C(C(=O)[O-])N3C(=O)[C@@H](NC(=O)CSc4cc(Cl)ccc4Cl)[C@H]3SC2)cc1)C(=O)O` (stereo partly drawn), the ED50 (Staphylococcus aureus [1]) is reported as 4.1 mg/kg, the MIC (Staphylococcus aureus [2]) is reported as 4 µg/mL and the MIC90 (Staphylococcus aureus [3]) is reported as 3.5 µg/mL (≈ 5.32 µM). For the same compound, the MIC (Staphylococcus aureus [4]) was 1 µg/mL (≈ 1.52 µM) and the IC50 [5] was 2800 nM.

For `Cc1cc(SCC2=C(C(=O)O)N3C(=O)[C@@H](NC(=O)CSc4cc(Cl)ccc4Cl)[C@H]3SC2)cc(CCC(=O)O)[n+]1CCCN.O=C(O)C(F)(F)F.O=C([O-])C(F)(F)F`, the MIC (Streptococcus pyogenes) was 0.0005 µg/mL, the MIC (Streptococcus pneumoniae [6]) was 0.25 µg/mL and the MIC (Staphylococcus aureus [7]) was 0.5 µg/mL. It also gave an ED50 (Staphylococcus aureus [1]) of 2.5 mg/kg, an MIC (Staphylococcus aureus [8]) of 1 µg/mL and an MIC (Staphylococcus aureus [2]) of 4 µg/mL. For the same compound, the MIC (Staphylococcus aureus [9]) was 0.5 µg/mL, the MIC [10] was 2 µg/mL and the MIC (Enterococcus faecalis [11]) was 4 µg/mL. It also gave an MIC (Enterococcus faecium [12]) of 64 µg/mL, an MIC (Staphylococcus aureus [13]) of 1 µg/mL and an MIC (Staphylococcus aureus [14]) of 0.5 µg/mL. For the same compound, the MIC (Staphylococcus aureus [15]) was 1 µg/mL, the MIC (Staphylococcus aureus [16]) was 0.5 µg/mL and the MIC (Enterococcus faecium [17]) was 2 µg/mL. It also gave an MIC (Staphylococcus aureus [4]; Staphylococcus aureus, read-out: MIC) of 1 µg/mL, an MIC (Streptococcus pneumoniae [18]) of 0.06 µg/mL and an MIC (Staphylococcus aureus [19]) of 4 µg/mL. For the same compound, the MIC (Staphylococcus aureus [20]) was 0.125 µg/mL, the MIC (Staphylococcus aureus [21]) was 2 µg/mL and the MIC [22] was 0.03 µg/mL. The MIC [23] was 0.5 µg/mL, the MIC (Staphylococcus aureus [24]) was 0.25 µg/mL and the MIC (Staphylococcus aureus [25]) was 0.007 µg/mL. It also gave an MIC (Enterococcus faecalis [26]) of 0.5 µg/mL, an MIC [27] of 0.25 µg/mL and an MIC [28] of 0.125 µg/mL. The MIC (Staphylococcus aureus [29]) was 0.25 µg/mL.

`NCCC[n+]1ccc(SCC2=C(C(=O)O)N3C(=O)[C@@H](NC(=O)CSc4cc(Cl)ccc4Cl)[C@H]3SC2)cc1CCCC(=O)O.O=C(O)C(F)(F)F.O=C([O-])C(F)(F)F` showed an MIC (Streptococcus pyogenes) of 0.0005 µg/mL, an MIC (Streptococcus pneumoniae [6]) of 0.06 µg/mL and an MIC (Staphylococcus aureus [7]) of 0.5 µg/mL. It also gave an ED50 (Staphylococcus aureus [1]) of 5.1 mg/kg, an MIC (Staphylococcus aureus [8]) of 0.5 µg/mL and an MIC (Staphylococcus aureus [2]) of 4 µg/mL. For the same compound, the MIC90 (Staphylococcus aureus [3]) was 4 µg/mL, the MIC (Staphylococcus aureus [9]) was 0.5 µg/mL and the MIC [10] was 1 µg/mL. For the same compound, the MIC (Enterococcus faecalis [11]) was 1 µg/mL, the MIC (Enterococcus faecium [12]) was 32 µg/mL and the MIC (Staphylococcus aureus [13]) was 0.5 µg/mL. The MIC (Staphylococcus aureus [14]) was 0.25 µg/mL, the MIC (Staphylococcus aureus [15]) was 0.5 µg/mL and the MIC (Staphylococcus aureus [16]) was 0.25 µg/mL. The MIC (Enterococcus faecium [17]) was 1 µg/mL, the MIC (Staphylococcus aureus [4]) was 0.5 µg/mL and the MIC (Streptococcus pneumoniae [18]) was 0.007 µg/mL. The MIC (Staphylococcus aureus [19]) was 2 µg/mL, the MIC (Staphylococcus aureus [20]) was 0.06 µg/mL and the MIC (Staphylococcus aureus [21]) was 1 µg/mL. For the same compound, the MIC [22] was 0.015 µg/mL, the MIC [23] was 0.125 µg/mL and the MIC (Staphylococcus aureus [24]) was 0.06 µg/mL. The MIC (Staphylococcus aureus [25]) was 0.001 µg/mL, the MIC (Enterococcus faecalis [26]) was 0.25 µg/mL and the MIC [27] was 0.03 µg/mL. The MIC [28] was 0.03 µg/mL, the MIC (Staphylococcus aureus [29]) was 0.25 µg/mL and the IC50 [5] was 3400 nM.

`NCCC[n+]1ccc(SCC2=C(C(=O)O)N3C(=O)[C@@H](NC(=O)CSc4cc(Cl)ccc4Cl)[C@H]3SC2)cc1CCC(=O)O.O=C(O)C(F)(F)F.O=C([O-])C(F)(F)F` showed an MIC (Streptococcus pyogenes) of 0.003 µg/mL, an MIC (Streptococcus pneumoniae [6]) of 0.06 µg/mL and an MIC (Staphylococcus aureus [7]) of 1 µg/mL. For the same compound, the ED50 (Staphylococcus aureus [1]) was 2.1 mg/kg, the MIC (Staphylococcus aureus [8]) was 1 µg/mL and the MIC (Staphylococcus aureus [2]) was 2 µg/mL. It also gave an MIC (Staphylococcus aureus [9]) of 0.5 µg/mL, an MIC [10] of 2 µg/mL and an MIC (Enterococcus faecalis [11]) of 1 µg/mL. For the same compound, the MIC (Enterococcus faecium [12]) was 64 µg/mL, the MIC (Staphylococcus aureus [13]) was 2 µg/mL and the MIC (Staphylococcus aureus [14]) was 0.5 µg/mL. It also gave an MIC (Staphylococcus aureus [15]) of 1 µg/mL, an MIC (Staphylococcus aureus [16]) of 1 µg/mL and an MIC (Enterococcus faecium [17]) of 2 µg/mL. For the same compound, the MIC (Staphylococcus aureus [4]) was 2 µg/mL, the MIC (Streptococcus pneumoniae [18]) was 0.003 µg/mL and the MIC (Staphylococcus aureus [19]) was 2 µg/mL. For the same compound, the MIC (Staphylococcus aureus [20]) was 0.125 µg/mL, the MIC (Staphylococcus aureus [21]) was 4 µg/mL and the MIC [22] was 0.03 µg/mL. It also gave an MIC [23] of 0.25 µg/mL, an MIC (Staphylococcus aureus [24]) of 0.125 µg/mL and an MIC (Staphylococcus aureus [25]) of 0.007 µg/mL. For the same compound, the MIC (Enterococcus faecalis [26]) was 0.5 µg/mL, the MIC [27] was 0.25 µg/mL and the MIC [28] was 0.06 µg/mL. The MIC (Staphylococcus aureus [29]) was 0.125 µg/mL.

With `Cc1cc(SCC2=C(C(=O)O)N3C(=O)[C@@H](NC(=O)CSc4cc(Cl)ccc4Cl)[C@H]3SC2)cc(CCC(=O)O)[n+]1CCN.O=C(O)C(F)(F)F.O=C([O-])C(F)(F)F` the ED50 (Staphylococcus aureus [1]) was 3.9 mg/kg, the MIC (Staphylococcus aureus [2]) was 2 µg/mL and the MIC (Staphylococcus aureus [4]) was 2 µg/mL.

In the case of `C=CCCc1cc(SCC2=C(C(=O)[O-])N3C(=O)[C@@H](NC(=O)CSc4cc(Cl)ccc4Cl)[C@H]3SC2)cc(C)[n+]1CC[C@@H](O)C(=O)O`, the ED50 (Staphylococcus aureus [1]) is reported as 19.2 mg/kg, the MIC (Staphylococcus aureus [2]) is reported as 8 µg/mL and the MIC (Staphylococcus aureus [4]) is reported as 4 µg/mL (≈ 5.61 µM).

With `CCCC[n+]1c(C)cc(SCC2=C(C(=O)[O-])N3C(=O)[C@@H](NC(=O)CSc4cc(Cl)ccc4Cl)[C@H]3SC2)cc1CCC(=O)O` the ED50 (Staphylococcus aureus [1]) was > 23 mg/kg, the MIC (Staphylococcus aureus [2]) was 8 µg/mL and the MIC (Staphylococcus aureus [4]) was 4 µg/mL (≈ 5.84 µM).

With `Cc1cc(SCC2=C(C(=O)[O-])N3C(=O)[C@@H](NC(=O)CSc4cc(Cl)ccc4Cl)[C@H]3SC2)cc(CCC(=O)O)[n+]1C[C@@H](O)[C@H](O)[C@@H](O)C(O)O` the ED50 (Staphylococcus aureus [1]) was > 20 mg/kg, the MIC (Staphylococcus aureus [2]) was 16 µg/mL and the MIC (Staphylococcus aureus [4]) was 8 µg/mL (≈ 10.3 µM).
